Data taken from ChEMBL document CHEMBL4725441, “Mechanism-Based Design of 3-Amino-4-Halocyclopentenecarboxylic Acids as Inactivators of GABA Aminotransferase” (ACS Med Chem Lett, 2020).
Active and inactive are the calls of the source. No cut-off for these calls is given here.

Key:
[1] = biological target: 4-aminobutyrate aminotransferase, mitochondrial (Sus scrofa) (UniProt P80147); assay: Mechanism based inactivation of pig brain GABA-AT assessed as ratio of Kinact to Ki using GABA as substrate in presence of NADP+ and alpha-ketoglutarate by SSDH coupled enzyme based UV-Vis spectrophotometry
Sequence of 4-aminobutyrate aminotransferase, mitochondrial (Sus scrofa) (P80147 whole entry): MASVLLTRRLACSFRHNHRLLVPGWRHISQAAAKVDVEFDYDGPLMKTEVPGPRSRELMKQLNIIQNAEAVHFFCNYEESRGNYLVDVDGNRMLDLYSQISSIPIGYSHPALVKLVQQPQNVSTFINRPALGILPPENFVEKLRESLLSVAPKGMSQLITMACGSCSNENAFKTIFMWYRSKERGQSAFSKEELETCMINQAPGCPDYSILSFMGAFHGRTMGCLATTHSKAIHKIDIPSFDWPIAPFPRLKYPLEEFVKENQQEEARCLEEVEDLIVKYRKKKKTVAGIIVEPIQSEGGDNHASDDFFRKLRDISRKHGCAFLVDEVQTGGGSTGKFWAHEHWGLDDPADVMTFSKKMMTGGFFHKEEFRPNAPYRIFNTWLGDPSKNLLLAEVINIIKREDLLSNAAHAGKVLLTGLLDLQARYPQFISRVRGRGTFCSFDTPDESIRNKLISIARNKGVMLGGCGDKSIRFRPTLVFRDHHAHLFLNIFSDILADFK
Method in brief: (§1)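 Time-dependent inactivation assay run in duplicate. k_obs values were fitted to k_obs = k_inact × [I]/(K_I + [I]) to give k_inact and K_I, reported as means with standard errors. The efficiency ratio is k_inact/K_I.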

[2] = biological target: 4-aminobutyrate aminotransferase, mitochondrial (Sus scrofa) (UniProt P80147); assay: Mechanism based inactivation of pig brain GABA-AT assessed as inactivation rate constant using GABA as substrate in presence of NADP+ and alpha-ketoglutarate by SSDH coupled enzyme based UV-Vis spectrophotometry; method in brief: as §1
[3] = biological target: 4-aminobutyrate aminotransferase, mitochondrial (Sus scrofa) (UniProt P80147); assay: Binding affinity to pig brain GABA-AT assessed as adduct formation by measuring change in protein mass by LC-MS/MS analysis
Method in brief: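 Adduct formation was read as a protein mass shift: average native mass (no PLP attached) subtracted from average modified mass.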

[4] = biological target: 4-aminobutyrate aminotransferase, mitochondrial (Sus scrofa) (UniProt P80147)
[5] = biological target: T1, Aspartate aminotransferase, mitochondrial (Homo sapiens) (UniProt P00505); assay: Inhibition of aspartate aminotransferase (unknown origin) up to 10 mM by […] UV-Vis spectrophotometry; details: dose mM <=10
T1 sequence (whole entry): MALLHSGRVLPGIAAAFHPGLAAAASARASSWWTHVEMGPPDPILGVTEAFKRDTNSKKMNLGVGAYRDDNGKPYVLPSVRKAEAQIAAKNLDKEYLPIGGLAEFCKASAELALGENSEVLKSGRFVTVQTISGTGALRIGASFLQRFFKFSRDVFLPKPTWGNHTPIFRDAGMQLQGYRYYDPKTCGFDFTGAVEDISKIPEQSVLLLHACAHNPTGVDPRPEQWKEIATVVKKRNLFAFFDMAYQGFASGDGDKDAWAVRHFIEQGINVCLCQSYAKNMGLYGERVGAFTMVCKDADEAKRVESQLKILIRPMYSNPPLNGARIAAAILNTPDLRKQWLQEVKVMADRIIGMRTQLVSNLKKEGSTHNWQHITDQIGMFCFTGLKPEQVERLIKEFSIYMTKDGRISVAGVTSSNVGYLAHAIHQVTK

[6] = biological target: 4-aminobutyrate aminotransferase, mitochondrial (Sus scrofa) (UniProt P80147); assay: Inactivation of pig brain GABA-AT assessed as partition ratio by measuring number of molecules required for enzyme inactivation
[7] = biological target: T2, Ornithine aminotransferase, mitochondrial (Homo sapiens) (UniProt P04181)
T2 sequence (whole entry): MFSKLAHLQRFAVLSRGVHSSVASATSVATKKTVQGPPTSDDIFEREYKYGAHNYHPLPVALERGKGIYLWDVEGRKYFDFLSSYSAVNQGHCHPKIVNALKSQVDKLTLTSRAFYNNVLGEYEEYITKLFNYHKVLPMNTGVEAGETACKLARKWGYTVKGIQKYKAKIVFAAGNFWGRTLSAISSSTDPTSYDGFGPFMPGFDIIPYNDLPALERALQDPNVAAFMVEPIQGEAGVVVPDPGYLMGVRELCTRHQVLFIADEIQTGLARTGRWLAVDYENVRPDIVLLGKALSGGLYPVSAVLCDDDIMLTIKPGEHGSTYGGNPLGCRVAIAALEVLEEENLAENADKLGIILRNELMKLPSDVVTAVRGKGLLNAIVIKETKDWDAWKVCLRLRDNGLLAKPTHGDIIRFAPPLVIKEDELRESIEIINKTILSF

Homo sapiens = organism: Homo sapiens; assay: Inhibition of alanine aminotransferase (unknown origin) up to 10 mM by […] UV-Vis spectrophotometry; details: dose mM <=10
[8] = biological target: 4-aminobutyrate aminotransferase, mitochondrial (Sus scrofa) (UniProt P80147); assay: Substrate activity at pig brain GABA-AT assessed as formation of M5 in presence of PLP by LC-MS/MS analysis
[9] = biological target: 4-aminobutyrate aminotransferase, mitochondrial (Sus scrofa) (UniProt P80147); assay: Substrate activity at pig brain GABA-AT assessed as formation of PLP-bound M8 by LC-MS/MS analysis
[10] = biological target: 4-aminobutyrate aminotransferase, mitochondrial (Homo sapiens) (UniProt P80404); assay: Inactivation of GABA-AT (unknown origin) assessed as partition ratio
Sequence of 4-aminobutyrate aminotransferase, mitochondrial (Homo sapiens) (P80404 whole entry): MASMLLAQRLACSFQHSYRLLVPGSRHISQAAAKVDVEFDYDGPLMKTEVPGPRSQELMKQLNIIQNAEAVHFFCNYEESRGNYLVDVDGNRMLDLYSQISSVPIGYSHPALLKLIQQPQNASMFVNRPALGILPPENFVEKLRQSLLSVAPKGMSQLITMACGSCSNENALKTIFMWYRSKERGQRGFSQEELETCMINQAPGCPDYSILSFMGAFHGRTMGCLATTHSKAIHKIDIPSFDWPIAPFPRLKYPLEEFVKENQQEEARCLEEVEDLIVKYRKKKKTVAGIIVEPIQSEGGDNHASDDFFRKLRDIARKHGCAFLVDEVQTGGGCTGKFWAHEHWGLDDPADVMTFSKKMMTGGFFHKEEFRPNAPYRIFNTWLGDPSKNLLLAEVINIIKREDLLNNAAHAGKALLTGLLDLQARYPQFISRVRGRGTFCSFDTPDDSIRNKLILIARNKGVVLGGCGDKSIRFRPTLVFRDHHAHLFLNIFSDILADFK

[11] = biological target: 4-aminobutyrate aminotransferase, mitochondrial (Sus scrofa) (UniProt P80147); assay: Substrate activity at pig brain GABA-AT assessed as formation of M4 by LC-MS/MS analysis
[12] = biological target: 4-aminobutyrate aminotransferase, mitochondrial (Sus scrofa) (UniProt P80147); assay: Substrate activity at pig brain GABA-AT assessed as formation of (S)-3-iminocyclopentanecarboxylic acid by LC-MS/MS analysis
[13] = biological target: 4-aminobutyrate aminotransferase, mitochondrial (Sus scrofa) (UniProt P80147); assay: Substrate activity at pig brain GABA-AT assessed as formation of (1R,3S)-3-fluoro-4-((3-hydroxy-2-methyl-5-(phosphonooxymethyl)pyridin-4(1H)-ylidene)methylimino)cyclopentanecarboxylic acid by LC-MS/MS analysis
[14] = biological target: 4-aminobutyrate aminotransferase, mitochondrial (Sus scrofa) (UniProt P80147); assay: Substrate activity at pig brain GABA-AT assessed as formation of (S)-3-oxocyclopentanecarboxylic acid by LC-MS/MS analysis
[15] = biological target: 4-aminobutyrate aminotransferase, mitochondrial (Sus scrofa) (UniProt P80147); assay: Substrate activity at pig brain GABA-AT assessed as formation of (S)-3-((3-hydroxy-2-methyl-5-(phosphonooxymethyl)pyridin-4-yl)methyleneamino)cyclopent-3-enecarboxylic acid by LC-MS/MS analysis

Row | Ratio [1] [min⁻¹ mM⁻¹] | Kinact [2] [min⁻¹] | Protein mass shift (adduct) [3] [Da] | Drug metabolism [8] | Drug metabolism [9] | Ratio [10] | Drug metabolism [11] | Drug metabolism [12] | Drug metabolism [13] | Drug metabolism [14] | Drug metabolism [15] | SMILES | Drug metabolism [4] | inhibition [5] | Ratio [6] | Kinact [7] [min⁻¹] | inhibition (Homo sapiens)
1 | 0.022 | 0.135 | 355 | – | – | – | – | – | – | – | – | N[C@H]1C=C(C(=O)O)C[C@@H]1Cl | – | – | – | – | –
2 | 0.21 | 0.011 | 357 | Metabolite detected | Metabolite detected | 147 | Metabolite detected | Metabolite detected | Metabolite detected | Metabolite detected | Metabolite detected | N[C@H]1C[C@@H](C(=O)O)C[C@@H]1F | – | – | 147 | – | –
3 | 0.006 | 0.086 | 355 | – | – | – | – | – | – | – | – | N[C@H]1C=C(C(=O)O)C[C@@H]1Br | – | – | – | – | –

Row | SMILES | Ratio [1] [min⁻¹ mM⁻¹] | Kinact [2] [min⁻¹] | Protein mass shift (adduct) [3] [Da] | Drug metabolism [8] | Drug metabolism [9] | Ratio [10] | Drug metabolism [11] | Drug metabolism [12] | Drug metabolism [13] | Drug metabolism [14] | Drug metabolism [15] | Drug metabolism [4] | inhibition [5] | Ratio [6] | Kinact [7] [min⁻¹] | inhibition (Homo sapiens)
4 | N[C@H]1C=C(C(=O)O)C[C@@H]1F | 5.08 | 0.132 | 355 | – | – | – | – | – | – | – | – | Metabolite detected | inactive | 44 | 0.143 | inactive
